Sampled rows, rich in hits. Any-hit rate of the full collection: about 5.1%.
STAT3 activator: activators of IL-6 induced STAT3 signaling; U3A cells, IL-6 STAT3-luciferase reporter, luminescence; 100% = signal with IL-6 EC80 alone; activation (% of control), % at 5.6 µM; actives 0.91% (n = 190,000);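 active = activation above the screen-wide mean of compound activation plus 3 SD, cut at about 130% in these data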;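 note: 0% = background luminescence of wells with medium and substrate only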
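Material: STAT3-luciferase reporter U3A cells. Controls: IL-6-treated wells, 100% activation. Read-out: % activation versus median of IL-6-stimulated wells. Probe or stimulus: IL-6 stimulus at 33 ng/mL final. Timing: compound 1 h, then IL-6 6 h at 37 °C. Signal: reporter luminescence signal.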
NF-kB expr up: raises NF-kB expression in human neuronal cells; NF-kB reporter expression; active compounds read high; fold change at 12.5 µM; actives 1.6% (n = 190,000); AID 1239; in the data active = fold change above about 3.3
STAT1 inh: inhibitors of IFN-gamma induced STAT1 signaling; NIH 3T3 STAT1-luciferase reporter, luminescence; inhibition, % at 5.5 µM; actives 0.35% (n = 200,000); AID 920;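 active = inhibition above a set limit, the mean inhibition across all tested compounds plus 3 SD, cut at about 34% in these data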;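 note: 0% = IFN-gamma with DMSO and 100% = IFN-gamma with 300 µM nifuroxazide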
STAT3 inh-1: STAT3 signaling inhibition; actives 0.89% (n = 190,000); inhibition, % at 5.5 µM; U3A cells, IL-6 STAT3-luciferase reporter, luminescence; host cell line lacks STAT1; AID 862;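 active = inhibition above the mean inhibition across all screened compounds plus 3 SD, cut at about 44% in these data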;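 note: 0% = DMSO only wells and 100% = 100 µM nifuroxazide control wells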
STAT1 activator: increases IFN-gamma driven STAT1 reporter signal | activation (% of control), % at 5.5 µM | NIH 3T3 STAT1-luciferase reporter, luminescence; 100% = IFN-gamma alone, no compound | actives 2.6% (n = 200,000);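 active = activation above the screen-wide mean activation plus 3 SD, cut at about 130% in these data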;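 note: raw ratio to IFN-gamma control signal so 100% means no change and 0% no light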
APP 5'UTR act: activates APP 5'UTR luciferase reporter. activation, % at 2 µM. actives 1% (n = 190,000). SH-SY5Y APP 5'UTR luciferase reporter, luminescence; zero percent = DMSO vehicle wells;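 active = activation above a set limit, based on mean plus 3 SD of controls, cut at about 140% in these data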
STAT3 inh-2: STAT3 inhibition, confirmation assay. shares compounds with STAT3 inh-1. U3A cells, IL-6 STAT3 luciferase reporter, luminescence; cell line lacks STAT1. inhibition, % at 5.7 µM. actives 45% (n = 1,200). AID 1265;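 active = inhibition above the hit cutoff computed for the primary STAT3 screen, cut at about 44% in these data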;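 note: 0% = IL-6 plus DMSO and 100% = IL-6 plus nifuroxazide control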
NFkB inh STAT3ct: inhibits NF-kappaB, counter-screen to STAT3 inhibitors; shares compounds with STAT3 inh-1; HEK293T NF-kB luciferase reporter, TNF-alpha induced; inhibition, % at 5.7 µM; actives 36% (n = 1,200);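 active = inhibition above the mean of solvent-only control wells plus 3 SD, cutoff set per campaign, cut at about 13% in these data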;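 note: 0% = TNF-alpha with DMSO and 100% = TNF-alpha with MG high control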
STAT1 inh 2: STAT1 inhibition in STAT3 inhibitor counter-screen; shares compounds with STAT3 inh-1; inhibition, % at 5.7 µM; AID 1317; actives 27% (n = 1,200); NIH 3T3 STAT1-luciferase reporter, IFN-gamma induced, luminescence;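 active = inhibition above the mean plus 3 SD of solvent-only control wells, limit set per screening run, cut at about 16% in these data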;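 note: 0% = DMSO with IFN-gamma and 100% = nifuroxazide control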
* hit, by the source's call.

What do the screens show for `CC(C(=O)Nc1ccc(S(=O)(=O)N2CCCCC2)cc1)N1CCN(c2ccccn2)CC1` (stereo not drawn)?
STAT3 activator: 107; NF-kB expr up: 1.5; STAT1 inh: 1; STAT3 inh-1: -4; STAT1 activator: 96; APP 5'UTR act: -1

How did CC12CCC(C(=O)Nc3nc4ccccc4s3)(OC1=O)C2(C)C (stereo not drawn) do in these assays?
STAT3 activator: 112; NF-kB expr up: 2.2; STAT1 inh: -25; STAT3 inh-1: -13; STAT1 activator: 122; APP 5'UTR act: 32

What do the screens show for `CCC(C)(C)c1ccc(OCCCC[n+]2cccc(C)c2)c(C(C)(C)CC)c1`?
STAT3 activator: 45; NF-kB expr up: 0.49; STAT1 inh: 29; STAT3 inh-1: 67*; STAT1 activator: 73; APP 5'UTR act: -3; STAT3 inh-2: 50*; NFkB inh STAT3ct: 2; STAT1 inh 2: 16

What do the screens show for `CC(C)COC(=O)c1ccc2c(c1O)C(=O)c1ccccc1C2=O`?
STAT3 activator: 65; NF-kB expr up: 2.1; STAT1 inh: -30; STAT3 inh-1: 46*; STAT1 activator: 128; APP 5'UTR act: 90; STAT3 inh-2: 16; NFkB inh STAT3ct: -27; STAT1 inh 2: -95

What do the screens show for `Cc1cc(C)c2nc(NC(=O)c3ccc(OCC4CCCO4)cc3)sc2c1` (stereo not drawn)?
STAT3 activator: 60; NF-kB expr up: 1.4; STAT1 inh: -8; STAT3 inh-1: 47*; STAT1 activator: 107; APP 5'UTR act: 14; STAT3 inh-2: 36; NFkB inh STAT3ct: 0; STAT1 inh 2: -11

What do the screens show for `Cc1oc(-c2ccc(Cl)cc2)nc1CN1CCCC(C(=O)N2CCN(C(=O)c3ccco3)CC2)C1` (stereo not drawn)?
STAT3 activator: 38; NF-kB expr up: 0.74; STAT1 inh: 14; STAT3 inh-1: 79*; STAT1 activator: 88; STAT3 inh-2: 72*; NFkB inh STAT3ct: 26*; STAT1 inh 2: 12

Results for c1ccc(-c2noc(-c3ccc4c(c3)OCO4)n2)cc1 ?
STAT3 activator: 46; NF-kB expr up: 3.9*; STAT1 inh: -1; STAT3 inh-1: 66*; STAT1 activator: 99; APP 5'UTR act: 167*; STAT3 inh-2: 27; NFkB inh STAT3ct: 6; STAT1 inh 2: -63

What do the screens show for `CSc1ccc(CN2CCN(C(=O)c3ccc([N+](=O)[O-])cc3)CC2)cc1`?
STAT3 activator: 56; STAT1 inh: 3; STAT3 inh-1: 55*; STAT1 activator: 98; APP 5'UTR act: 11; STAT3 inh-2: 59*; NFkB inh STAT3ct: 13; STAT1 inh 2: -3

How did Cc1csc(NC(=O)C(F)(F)F)n1 do in these assays?
STAT3 activator: 108; NF-kB expr up: 0.99; STAT1 inh: -7; STAT3 inh-1: -10; STAT1 activator: 106; APP 5'UTR act: -17

Results for Cc1ccc2c(C)nc(Nc3nc(CSc4nc5ccccc5[nH]4)cc(=O)[nH]3)nc2c1 ?
STAT3 activator: 63; NF-kB expr up: 0.39; STAT1 inh: 7; STAT3 inh-1: 53*; STAT1 activator: 94; APP 5'UTR act: 4; STAT3 inh-2: 45*; NFkB inh STAT3ct: 1; STAT1 inh 2: 2

How did NC(=O)c1ccc(N2CCN(S(=O)(=O)c3ccccc3)CC2)c([N+](=O)[O-])c1 do in these assays?
STAT3 activator: 41; NF-kB expr up: 0.92; STAT1 inh: 24; STAT3 inh-1: 72*; STAT1 activator: 78; APP 5'UTR act: -12; STAT3 inh-2: 71*; NFkB inh STAT3ct: 23*; STAT1 inh 2: 28*

What do the screens show for `CC(C)[C@H](NC(=O)c1ccco1)C(=O)NC12CC3CC(CC(C3)C1)C2`?
STAT3 activator: 104; NF-kB expr up: 0.98; STAT1 inh: 8; STAT3 inh-1: 0; STAT1 activator: 90; APP 5'UTR act: 0

How did Cc1ccc(S(=O)(=O)C(C#N)c2nc3ccccc3nc2N2CCN(C)CC2)cc1 (stereo not drawn) do in these assays?
STAT3 activator: 67; NF-kB expr up: 0.87; STAT1 inh: -10; STAT3 inh-1: 44*; STAT1 activator: 109; APP 5'UTR act: -3; STAT3 inh-2: 59*; NFkB inh STAT3ct: 19*; STAT1 inh 2: 3

How did O=C(CCNC(=O)c1ccccc1Cl)NC1=NCCS1 do in these assays?
STAT3 activator: 106; NF-kB expr up: 1.2; STAT1 inh: -5; STAT3 inh-1: 1; STAT1 activator: 104; APP 5'UTR act: -4

Results for Cc1ccc(N=c2c([N+](=O)[O-])nn(-c3ccc4c(c3)OCCO4)n2O)c(Cl)c1 ?
STAT3 activator: 62; NF-kB expr up: 0.7; STAT1 inh: 30; STAT3 inh-1: 49*; STAT1 activator: 71; APP 5'UTR act: 14; STAT3 inh-2: -15; NFkB inh STAT3ct: 0; STAT1 inh 2: -61

What do the screens show for `COc1ccc(CCNc2ncnc3sccc23)cc1OC`?
STAT3 activator: 29; NF-kB expr up: 0.64; STAT1 inh: 24; STAT3 inh-1: 89*; STAT1 activator: 77; APP 5'UTR act: 28; STAT3 inh-2: 89*; NFkB inh STAT3ct: 40*; STAT1 inh 2: 31*

How did NC(=O)c1ccsc1NC(=O)Cc1ccc([N+](=O)[O-])cc1 do in these assays?
STAT3 activator: 95; NF-kB expr up: 1.3; STAT1 inh: 3; STAT3 inh-1: 8; STAT1 activator: 95; APP 5'UTR act: 6

How did COc1ccccc1N1C(=O)c2cccc3c(C(=O)O)ccc(c23)C1=O do in these assays?
STAT3 activator: 100; NF-kB expr up: 1.2; STAT1 inh: 11; STAT3 inh-1: 6; STAT1 activator: 90; APP 5'UTR act: -5

Results for Cc1cccc(C)c1OCC(=O)Nc1cccc(-c2nnc(-c3ccccc3)o2)c1 ?
STAT3 activator: 90; NF-kB expr up: 0.6; STAT1 inh: -7; STAT3 inh-1: 15; STAT1 activator: 106; APP 5'UTR act: 4

Results for CC(C)C(=O)N1CCC(CN=CC2=C(O)CC(C)(C)CC2=O)CC1 ?
STAT3 activator: 96; NF-kB expr up: 1.1; STAT1 inh: -1; STAT3 inh-1: 6; STAT1 activator: 99; APP 5'UTR act: 12

How did CN(C)c1ccc(NC(=O)c2cnsn2)cc1 do in these assays?
STAT3 activator: 59; NF-kB expr up: 1.1; STAT1 inh: 19; STAT3 inh-1: 50*; STAT1 activator: 81; APP 5'UTR act: 86; STAT3 inh-2: 16; NFkB inh STAT3ct: -14; STAT1 inh 2: -36

Results for C/C(=N/NC(=O)c1ccc(Br)o1)c1cccc(NC(=O)c2ccc(C)o2)c1 ?
STAT3 activator: 98; NF-kB expr up: 1.1; STAT1 inh: -26; STAT3 inh-1: 3; STAT1 activator: 123; APP 5'UTR act: 24
